Each structure is given as a SMILES string. The source made the active and inactive calls.

The record followed here is ChEMBL document CHEMBL4706553, “Discovery of potent small molecule PROTACs targeting mutant EGFR” (Eur J Med Chem, 2020).

In one assay the test system is A-431. As to the kind of experiment: Antiproliferative activity against human A431 cells expressing wild type EGFR assessed as cell growth inhibition measured after 72 hrs by MTT assay. It is filed as functional, cell-based. The note with it: A-431, 72 h. Summed up: (§1)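 Cells were seeded at 3000–8000/well and allowed 24 h, then exposed to serial compound concentrations for 72 h. MTT (5 mg/mL stock in PBS) was added for 4 h, supernatant removed and DMSO added. IC50, defined as 50% growth inhibition, was derived by nonlinear regression (log inhibitor vs response).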

In a further assay the test system is HCC827. As to the kind of experiment: Antiproliferative activity against human HCC827 cells expressing EGFR del19 mutant assessed as cell growth inhibition measured after 72 hrs by MTT assay. It is filed as functional, cell-based. As to conditions: HCC827, 72 h. Summed up:
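HCC827 cells were kept in RPMI-1640 with 10% heat-inactivated FBS, 1% sodium pyruvate, 1% glutamine and 1% penicillin-streptomycin at 37 °C and 5% CO₂, seeded at 3000–8000/well and rested 24 h. Compounds were applied as a concentration series for 72 h. MTT (5 mg/mL stock in PBS) was given for 4 h, then medium was removed and DMSO added. IC50 came from nonlinear regression (log inhibitor vs response).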

A further assay has as its system NCI-H1975. As to the kind of experiment: Antiproliferative activity against human H1975 cells expressing EGFR L858R/T790M mutant assessed as cell growth inhibition measured after 72 hrs by MTT assay. The note with it: NCI-H1975, 72 h. It counts as functional, cell-based. The procedure, abridged: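 MTT assay on H1975 cells grown in RPMI-1640 with 10% heat-inactivated FBS and 1% penicillin-streptomycin at 37 °C and 5% CO₂. Cells were seeded at 3000–8000 per well and left 24 h, then exposed to a concentration series for 72 h. MTT (5 mg/mL stock in PBS) was added for 4 h, supernatant removed and formazan dissolved in DMSO. IC50 was fitted by nonlinear regression (log inhibitor vs response).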
On the technique in general: Formazan colour is commonly taken as a measure of viable cells.

The next assay concerns HepG2. As to the kind of experiment: Antiproliferative activity against human HepG2 cells expressing VEGFR2 assessed as cell growth inhibition measured after 72 hrs by MTT assay. It counts as functional, cell-based. The note with it: HepG2, 72 h. The procedure, abridged:
as §1

Assay [1] relates to Protein cereblon/Epidermal growth factor receptor (Homo sapiens), P00533+Q96SW2 [UNDEFINED MUTATION]. As to the kind of experiment: Protac activity at CRBN/EGFR del19 mutant in human HCC827 cells assessed as induction of EGFR degradation at 333 nM measured after 24 hrs by Western blot analysis. It counts as cell-based. The procedure, abridged: (§2)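 HCC827 cells seeded at 0.5–1 × 10⁶ per well, grown 24 h, then treated at the stated concentrations for 24 h. EGFR^del19 level by Western blot with anti-EGFR antibody and β-actin loading control.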
On the technique in general: A western blot detects proteins with antibodies after separation by electrophoresis.

For assay [2] the test system is unchanged. As to the kind of experiment: Protac activity at CRBN/EGFR del19 mutant in human HCC827 cells assessed as induction of EGFR degradation at 33 nM measured after 24 hrs by Western blot analysis. It counts as cell-based. Summed up:
as §2

Assay [3] deals with von Hippel-Lindau disease tumor suppressor/Epidermal growth factor receptor (Homo sapiens), P00533+P40337 [UNDEFINED MUTATION]. As to the kind of experiment: Protac activity at VHL/EGFR del19 mutant in human HCC827 cells assessed as induction of EGFR degradation at 33 to 333 nM measured after 24 hrs by Western blot analysis. It is filed as cell-based. As to conditions: dose 33-333 nM. The procedure, abridged:
as §2

Assay [4] has the same test system. As to the kind of experiment: Protac activity at VHL/EGFR del19 mutant in human HCC827 cells assessed as induction of EGFR degradation at 1 to 33 nM incubated for 24 hrs by Western blot analysis. It counts as cell-based. The note with it: dose 1-33 nM. Summed up:
as §2

The subject of assay [5] is von Hippel-Lindau disease tumor suppressor/Epidermal growth factor receptor (Homo sapiens), P00533+P40337 [L858R,T790M]. As to the kind of experiment: Protac activity at VHL/EGFR L858R/T790M mutant in human H1975 cells assessed as induction of degradation of EGFR at 0.33 to 1 uM incubated for 24 hrs by Western blot analysis. It is filed as cell-based. The note with it: NCI-H1975, dose 0.33-1 µM. The procedure, abridged: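 H1975 cells, after 24 h seeding, treated at the stated concentrations for 24 h. EGFR by Western blot with β-actin loading control.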

Assay [6] shares this test system. As to the kind of experiment: Protac activity at VHL/EGFR L858R/T790M mutant in human H1975 cells assessed as induction of degradation of EGFR at 333 nM incubated for 48 hrs measured after compound wash-out for 48 hrs by Western blot analysis. It counts as cell-based. As to conditions: NCI-H1975. The procedure, abridged: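 H1975 cells (RPMI-1640, 10% heat-inactivated FBS) exposed to 333 nM for 48 h. Medium then replaced with compound-free medium, and lysates collected at the stated times. EGFR read by Western blot; n = 2.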

Assay [7] has as its system von Hippel-Lindau disease tumor suppressor/Epidermal growth factor receptor (Homo sapiens), P00533+P40337 [UNDEFINED MUTATION]. As to the kind of experiment: Protac activity at VHL/EGFR del19 mutant in human HCC827 cells assessed as induction of EGFR degradation at 33 nM incubated for 24 hrs measured following drug wash-out for 24 hrs by Western blot analysis. It is filed as cell-based. The procedure, abridged:
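HCC827 cells (RPMI-1640, 10% heat-inactivated FBS, 1% sodium pyruvate, 1% glutamine, 37 °C, 5% CO₂) treated at 33 nM for 24 h. Medium then replaced with compound-free medium, and protein harvested at the stated times. EGFR read by Western blot; n = 2.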

Assay [8] has the same test system. As to the kind of experiment: Protac activity at VHL/EGFR del19 mutant in human HCC827 cells assessed as induction of EGFR degradation at 33 nM measured after 24 hrs by Western blot analysis. It is filed as cell-based. The procedure, abridged:
as §2

The test system is the same in assay [9]. As to the kind of experiment: Protac activity at VHL/EGFR del19 mutant in human HCC827 cells assessed as induction of EGFR degradation at 333 nM measured after 24 hrs by Western blot analysis. It is filed as cell-based. Summed up:
as §2

Assay [10] has the same test system. As to the kind of experiment: Protac activity at VHL/EGFR del19 mutant in human HCC827 cells assessed as induction of EGFR degradation at 33 nM by Western blot analysis. It counts as cell-based. As to conditions: time 12-72 hrs, TDE = time-dependent effect. Summed up: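 Time course in HCC827 cells at 33 nM, with protein harvested at each stated time point. EGFR^del19 detected by Western blot.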

The test system is the same in assay [11]. As to the kind of experiment: Protac activity at VHL/EGFR del19 mutant in human HCC827 cells assessed as maximal induction of EGFR degradation at 33 nM measured after 48 hrs by Western blot analysis. It is filed as cell-based. The procedure, abridged: (§3)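 HCC827 cells seeded at 0.5–1 × 10⁶ per well, then treated at the stated concentrations for 48 h. EGFR by Western blot; n = 3. DC₅₀ (concentration giving 50% EGFR loss) by nonlinear regression, log(inhibitor) vs response.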

Assay [12] deals with von Hippel-Lindau disease tumor suppressor/Epidermal growth factor receptor (Homo sapiens, UniProt P00533+P40337). As to the kind of experiment: Protac activity at VHL/EGFR del19 mutant in human HCC827 cells assessed as induction of EGFR degradation measured after 48 hrs by Western blot analysis. It counts as cell-based. Summed up: as §3
Assay [13] deals with von Hippel-Lindau disease tumor suppressor/Epidermal growth factor receptor (Homo sapiens, UniProt P00533+P40337, T790M/L858R). As to the kind of experiment: Protac activity at VHL/EGFR L858R/T790M mutant in human H1975 cells assessed as induction of degradation of EGFR incubated for 48 hrs by Western blot analysis. It counts as cell-based. As to conditions: nci-h1975. The procedure, abridged:
(§4)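 H1975 cells exposed to the stated concentrations for 48 h. EGFR by Western blot; n = 3. DC₅₀ by nonlinear regression, log(inhibitor) vs response.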

The subject of assay [14] is von Hippel-Lindau disease tumor suppressor/Epidermal growth factor receptor (Homo sapiens), P00533+P40337 [L858R,T790M]. As to the kind of experiment: Protac activity at VHL/EGFR L858R/T790M mutant in human H1975 cells assessed as maximal induction of degradation of EGFR incubated for 48 hrs by Western blot analysis relative to control. The note with it: NCI-H1975. It is filed as cell-based. The procedure, abridged: as §4

Broadly, the IC50 is the point on the concentration scale where inhibition reaches its midpoint. For the compound `CN1CCN(c2ccc(Nc3ncc4nc(Nc5ccccc5)n(C5CCCC5)c4n3)cc2)CC1`, the IC50 in the assay with A-431 was 163 nM; with HCC827 it was 0.82 nM; in the assay with NCI-H1975 it was 430 nM; in the assay on HepG2, greater than 5000 nM.
For `O=C1CCC(N2Cc3c(NC(=O)CCCCCCN4CCN(c5ccc(Nc6ncc7nc(Nc8ccccc8)n(C8CCCC8)c7n6)cc5)CC4)cccc3C2=O)C(=O)N1` (stereo not given), the IC50 with A-431 was 220 nM; with HCC827, 1.41 nM; in the assay on NCI-H1975, 9300 nM; in the assay with HepG2, greater than 5000 nM. The outcome in [1] was inactive. The outcome in assay [2] was Active.
As for `Cc1ncsc1-c1ccc(CNC(=O)[C@@H]2C[C@@H](O)CN2C(=O)[C@@H](NCCOCCOCCN2CCN(c3ccc(Nc4ncc5nc(Nc6ccccc6)n(C6CCCC6)c5n4)cc3)CC2)C(C)(C)C)cc1`, the figures for the IC50 in the assay on HCC827, with NCI-H1975 and with HepG2 were 53.5 nM, 1100 nM and greater than 5000 nM, respectively. Also, the result in assay [3] was inactive.
For the compound `Cc1ncsc1-c1ccc(CNC(=O)[C@@H]2C[C@@H](O)CN2C(=O)[C@@H](NCCOCCOCCOCCN2CCN(c3ccc(Nc4ncc5nc(Nc6ccccc6)n(C6CCCC6)c5n4)cc3)CC2)C(C)(C)C)cc1`, the figures for the IC50 in the assay on HCC827, in the assay on NCI-H1975 and in the assay with HepG2 were 54.4 nM, 2100 nM and greater than 5000 nM, respectively. In addition, in assay [3], the outcome was inactive.
Turning to `CN(CCOCCOCCOCCOCCN1CCN(c2ccc(Nc3ncc4nc(Nc5ccccc5)n(C5CCCC5)c4n3)cc2)CC1)CC(=O)Nc1cccc2c1CN(C1CCC(=O)NC1=O)C2=O` (stereo not given), the IC50 in the assay on A-431 is 2720 nM; in the assay on HCC827, 2.83 nM; with NCI-H1975 it was 3340 nM; in the assay with HepG2, greater than 5000 nM. The outcome in assay [1] was inactive. Besides, in assay [2], the outcome was Active.
As to `C=CC(=O)Nc1cc(Nc2nccc(-c3cn(C)c4ccccc34)n2)c(OC)cc1N(C)CCN(C)C` [OSIMERTINIB], the figures for the IC50 in the assay with A-431, in the assay with HCC827 and in the assay on NCI-H1975 were […], 0.97 nM and […], respectively.
`CN(CCOCCOCCN1CCN(c2ccc(Nc3ncc4nc(Nc5ccccc5)n(C5CCCC5)c4n3)cc2)CC1)CC(=O)Nc1cccc2c1CN(C1CCC(=O)NC1=O)C2=O` (stereo not given): the IC50 with A-431 was 2670 nM; with HCC827, 1.39 nM; in the assay with NCI-H1975, 1210 nM; in the assay on HepG2, greater than 5000 nM. Moreover, the outcome in assay [1] was inactive. For the same compound, the result in assay [2] was Active.
`Cc1ncsc1-c1ccc(CNC(=O)[C@@H]2C[C@H](O)CN2C(=O)[C@@H](NC(=O)CCCCCCN2CCN(c3ccc(Nc4ncc5nc(Nc6ccccc6)n(C6CCCC6)c5n4)cc3)CC2)C(C)(C)C)cc1`: the IC50 was 15.8 nM in the assay with HCC827 and greater than 10000 nM in the assay with NCI-H1975. Besides, the outcome in assay [4] and in assay [5] was inactive.
As to `Cc1ncsc1-c1ccc(CNC(=O)[C@@H]2C[C@@H](O)CN2C(=O)[C@@H](NCCOCCOCCOCCOCCN2CCN(c3ccc(Nc4ncc5nc(Nc6ccccc6)n(C6CCCC6)c5n4)cc3)CC2)C(C)(C)C)cc1`, the IC50 with HCC827 was 62 nM; in the assay on NCI-H1975, 2890 nM; with HepG2 it was greater than 5000 nM. The result in assay [3] was inactive.
A word on the DC50: it is the concentration giving 50% degradation. For the compound `Cc1ncsc1-c1ccc(CNC(=O)[C@@H]2C[C@@H](O)CN2C(=O)[C@@H](NC(=O)CCCCCCCN2CCN(c3ccc(Nc4ncc5nc(Nc6ccccc6)n(C6CCCC6)c5n4)cc3)CC2)C(C)(C)C)cc1`, the IC50 is 330 nM in the assay with A-431, 0.76 nM in the assay with HCC827, 970 nM with NCI-H1975 and greater than 5000 nM in the assay on HepG2. Further, the outcome in assay [6], in assay [7] and in assay [8] was Active. In addition, the outcome in [9] was inactive. Moreover, in assay [10], the Activity result is “Tde”. Moreover, the results for the Emax in assay [11] and in assay [14] were 74.8% and 80.3%, respectively. Further, the DC50 in assay [12] is 3.54 nM; in assay [13], 151 nM.
For `O=C1CCC(N2Cc3c(NC(=O)CCCCCCCN4CCN(c5ccc(Nc6ncc7nc(Nc8ccccc8)n(C8CCCC8)c7n6)cc5)CC4)cccc3C2=O)C(=O)N1` (stereo not given), the IC50 is 240 nM in the assay on A-431, 2.61 nM in the assay on HCC827, 3780 nM in the assay on NCI-H1975 and greater than 5000 nM in the assay on HepG2. For the same compound, the outcome in assay [1] was inactive. The result in assay [2] was Active.
